Reference: ChEMBL document CHEMBL5055628, “Anticancer properties of indole derivatives as IsoCombretastatin A-4 analogues” (Eur J Med Chem, 2021)
One block for each compound: values may come before it. Activity calls are given as the source filed them. The rule behind the calls is not given here.

What was measured:
K562 [1] = assay: Induction of mitochondrial dysfunction in human K562 cells assessed as green monomer formation at 10 nM measured after 48 hrs by JC-1 staining based flow cytometry (reference value: 1.3%); format: functional
K562 [2] = assay: Induction of mitochondrial dysfunction in human K562 cells assessed as red aggregate formation at 0.5 nM measured after 48 hrs by JC-1 staining based flow cytometry (reference value: 98.3%); format: functional
[3] = Inhibition of porcine brain tubulin polymerization incubated for 30 mins followed by cooling on ice for 10 mins and measured by UV spectrometer assay; format: tissue-based, Sus scrofa
In short: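 Porcine brain tubulin (Shelanski isolation) in 0.1 M MES, 1.5 mM GTP, 1 mM EGTA, 1 mM β-ME, 1 mM MgCl2, pH 6.7, diluted to 1.5 mg/mL; ligand or DMSO 30 min at 20 °C, 10 min on ice. Assembly by 450 nm turbidity on 4→37 °C shift, plateau minus baseline vs no-ligand control (100%); IC50 from mono-exponential fit of ligand:tubulin ratio, three independent experiments.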

K562 [4] = assay: Cell cycle arrest in human K562 cells assessed as accumulation of cells in G2/M phase at 0.5 nM measured after 24 hrs by PI staining based flowcytometry; format: functional
In short: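 Exponentially growing K562 cells exposed to compound (0.5 and 1 nM) or DMSO alone for 24 h. DNA content stained with propidium iodide and cell-cycle distribution read by flow cytometry.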

K562 [5] = assay: Induction of mitochondrial dysfunction in human K562 cells assessed as red aggregate formation at 5 nM measured after 48 hrs by JC-1 staining based flow cytometry (reference value: 98.3%); format: functional
[6] = Drug metabolism in rat liver microsomes assessed as hydroxylated metabolite formation measured after 96 hrs by ESI-HRMS assay; format: ADME, Microsome
In short: (§1)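 Compound at 100 μM final incubated at 37 °C with rat or human liver microsomes (1 mg/mL protein, 10 mM buffer pH 7.4) plus NADPH-generating system (0.6 mM NADPNa4, 6.4 mM glucose-6-phosphate, 2 U/mL G6PDH). After 96 h, ethyl acetate extraction and HPLC-MS/MS (positive ESI, m/z 150–450, collision-induced dissociation) to identify metabolites.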

[7] = Metabolic stability in rat liver microsomes assessed as half life measured after 96 hrs by HPLC-MS/MS analysis; format: ADME, Microsome
In short: (§2)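 Compound (100 μM final) incubated at 37 °C with rat or human liver microsomes (1 mg/mL protein, pH 7.4) and NADPH-generating system; triplicate aliquots at 0–144 h quenched with isoCA-4 internal standard and ethyl acetate, quantified by HPLC-MS/MS against calibration curves.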

K562 [8] = assay: Anticlonogenic activity against human K562 cells assessed as reduction in average size of cell colonies at 0.05 to 10 nM measured after 10 days by MTT reagent based colony formation assay; format: functional; conditions: dose 0.05-10 nM, time 10.0 day
In short: (§3)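 10^3 K562 cells (RPMI 1640, 10% FBS) or imatinib-resistant K562IR cells (RPMI 1640 with 25 mM HEPES, 10% FCS; kept in 1 μM imatinib, washed three times before use) grown 10 days in semisolid methylcellulose medium with 10% FBS, with or without compound. Colonies stained with 1 mg/mL MTT and image-analysed; three independent experiments, mean ± SD, two-way ANOVA with Tukey test.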

K562 [9] = assay: Anticlonogenic activity against human K562 cells assessed as reduction in total surface area of cell colonies at 0.05 to 10 nM measured after 10 days by MTT reagent based colony formation assay; format: functional; conditions: dose 0.05-10 nM, time 10.0 day; in short: as §3
K562 [10] = assay: Cytotoxicity against human K562 cells assessed as inhibition of cell growth measured after 72 hrs by CellTiter-Glo reagent based luminescence assay; format: functional; conditions: K562, 72 h
In short: (§4)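 Cells seeded at 3 × 10³/well and grown 24 h. A549, MDA-MB231, K562 and K562R (doxorubicin-resistant) were in RPMI 1640; MiaPaCa2 and HT29 in DMEM (4.5 g/L glucose); all media had 10% FCS and 1% glutamine, at 37 °C and 5% CO₂. Cells got 10 final concentrations by serial dilution, with vehicle controls, for 72 h. CellTiter-Glo luminescence was read after 15 min. Triplicate runs; IC50 from four- or five-parameter logistic fits.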

K-562R [11] = assay: Anticlonogenic activity against imatinib-resistant human K-562R cells assessed as reduction of total surface of cell colonies at 0.01 to 10 nM measured after 10 days by MTT reagent based colony formation assay; format: functional; conditions: dose 0.01-10 nM, time 10.0 day; in short: as §3
MDA-MB-231 = assay: Cytotoxicity against human MDA-MB-231 cells assessed as inhibition of cell growth measured after 72 hrs by CellTiter-Glo reagent based luminescence assay; format: functional; conditions: MDA-MB-231, 72 h; in short: as §4
K562 [12] = assay: Induction of mitochondrial dysfunction in human K562 cells assessed as green monomer formation at 50 nM measured after 48 hrs by JC-1 staining based flow cytometry (reference value: 1.3%); format: functional
K562 [13] = assay: Induction of mitochondrial dysfunction in human K562 cells assessed as red aggregate formation at 50 nM measured after 48 hrs by JC-1 staining based flow cytometry (reference value: 98.3%); format: functional
HT-1080 = assay: Cytotoxicity against human HT-1080 cells assessed as inhibition of cell growth measured after 72 hrs by CellTiter-Glo reagent based luminescence assay; format: functional; conditions: HT-1080, 72 h
K-562R [14] = assay: Anticlonogenic activity against imatinib-resistant human K-562R cells assessed as reduction of average size of cell colonies at 0.01 to 10 nM measured after 10 days by MTT reagent based colony formation assay; format: functional; conditions: dose 0.01-10 nM, time 10.0 day; in short: as §3
HCT-116 = assay: Cytotoxicity against human HCT-116 cells assessed as inhibition of cell growth measured after 72 hrs by CellTiter-Glo reagent based luminescence assay; format: functional; conditions: HCT-116, 72 h
In short: (§5)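 Cells (HCT-116 in McCoy's 5A; U87-MG in DMEM 4.5 g/L glucose; all with 10% serum, 1% glutamine, 37 °C, 5% CO2) seeded at 3 × 10³/well, treated after 24 h with 10 final concentrations by serial dilution; vehicle controls. After 72 h, CellTiter-Glo luminescence; IC50 from four- or five-parameter logistic fit, triplicate, mean of three experiments.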

K562 [15] = assay: Induction of mitochondrial dysfunction in human K562 cells assessed as green monomer formation at 5 nM measured after 48 hrs by JC-1 staining based flow cytometry (reference value: 1.3%); format: functional
[16] = Drug metabolism in rat liver microsomes assessed as N-demethylated metabolite formation measured after 96 hrs by ESI-HRMS assay; format: ADME, Microsome; in short: as §1
K562 [17] = assay: Induction of mitochondrial dysfunction in human K562 cells assessed as green monomer formation at 1 nM measured after 48 hrs by JC-1 staining based flow cytometry (reference value: 1.3%); format: functional
A549 = assay: Cytotoxicity against human A549 cells assessed as inhibition of cell growth measured after 72 hrs by CellTiter-Glo reagent based luminescence assay; format: functional; conditions: A549, 72 h; in short: as §4
[18] = Drug metabolism in human liver microsomes assessed as N-demethylated metabolite formation measured after 96 hrs by ESI-HRMS assay; format: ADME, Microsome; in short: as §1
[19] = Metabolic stability in human liver microsomes assessed as half life measured after 96 hrs by HPLC-MS/MS analysis; format: ADME, Microsome; in short: as §2
K562 [20] = assay: Induction of mitochondrial dysfunction in human K562 cells assessed as red aggregate formation at 10 nM measured after 48 hrs by JC-1 staining based flow cytometry (reference value: 98.3%); format: functional
U-87 MG = assay: Cytotoxicity against human U-87 MG cells assessed as inhibition of cell growth measured after 72 hrs by CellTiter-Glo reagent based luminescence assay; format: functional, U-87MG ATCC; in short: as §5
K562 [21] = assay: Induction of mitochondrial dysfunction in human K562 cells assessed as green monomer formation at 0.5 nM measured after 48 hrs by JC-1 staining based flow cytometry (reference value: 1.3%); format: functional
K-562R [22] = assay: Anticlonogenic activity against imatinib-resistant human K-562R cells assessed as reduction in number of cell colonies at 0.01 to 10 nM measured after 10 days by MTT reagent based colony formation assay; format: functional; conditions: dose 0.01-10 nM, time 10.0 day; in short: as §3
K-562R [23] = assay: Cytotoxicity against human K-562R cells assessed as inhibition of cell growth measured after 72 hrs by CellTiter-Glo reagent based luminescence assay; format: functional; in short: as §4
[24] = Drug metabolism in human liver microsomes assessed as hydroxylated metabolite formation measured after 96 hrs by ESI-HRMS assay; format: ADME, Microsome; in short: as §1
K562 [25] = assay: Anticlonogenic activity against human K562 cells assessed as reduction in number of cell colonies at 0.05 to 10 nM measured after 10 days by MTT reagent based colony formation assay; format: functional; conditions: dose 0.05-10 nM, time 10.0 day; in short: as §3
HT-29 = assay: Cytotoxicity against human HT-29 cells assessed as inhibition of cell growth measured after 72 hrs by CellTiter-Glo reagent based luminescence assay; format: functional; conditions: HT-29, 72 h; in short: as §4
MIA PaCa-2 = assay: Cytotoxicity against human MIA PaCa-2 cells assessed as inhibition of cell growth measured after 72 hrs by CellTiter-Glo reagent based luminescence assay; format: functional; conditions: MIA PaCa-2, 72 h; in short: as §4
K562 [26] = assay: Induction of mitochondrial dysfunction in human K562 cells assessed as red aggregate formation at 1 nM measured after 48 hrs by JC-1 staining based flow cytometry (reference value: 98.3%); format: functional
[27] = Drug metabolism in rat liver microsomes assessed as O-demethylated metabolite formation measured after 96 hrs by ESI-HRMS assay; format: ADME, Microsome
In short: (§6)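 Rat or human liver microsomes at 1 mg/mL final protein in 10 mM buffer, pH 7.4, prewarmed to 37 °C with an NADPH-generating system (0.6 mM NADP, 6.4 mM glucose-6-phosphate, 2 U/mL G6P dehydrogenase). Substrate 100 μM final; shaken at 37 °C. Triplicate aliquots taken at 0–96 h (up to 144 h), ethyl acetate quench with internal standard, then HPLC-MS/MS (positive ESI, m/z 150–450, CID).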

[28] = Drug metabolism in human liver microsomes assessed as O-demethylated metabolite formation measured after 96 hrs by ESI-HRMS assay; format: ADME, Microsome; in short: as §6

IC50 [3]: 1900 nM
Drug metabolism [6]: Metabolite_Detected
half-life [7]: 140 h
Drug metabolism [16]: Metabolite_Detected
Drug metabolism [18]: Metabolite_Detected
half-life [19]: 145 h
Drug metabolism [24]: Metabolite_Detected
SMILES: CCn1c(CO)cc2cc(N(C)c3nc(C)nc4ccccc34)ccc21
Activity (K562 [1]): 31.2%
Activity (K562 [2]): 77.6%
Activity (K562 [4]): Active
Activity (K562 [5]): 75.8%
Activity (K562 [8]): Active
Activity (K562 [9]): Active
IC50 (K562 [10]): 0.26 nM
Activity (K-562R [11]): Active
IC50 (MDA-MB-231): 0.25 nM
Activity (K562 [12]): 39.2%
Activity (K562 [13]): 60%
IC50 (HT-1080): 0.08 nM
Activity (K-562R [14]): Active
IC50 (HCT-116): 0.08 nM
Activity (K562 [15]): 23.1%
Activity (K562 [17]): 22.3%
IC50 (A549): 0.7 nM
Activity (K562 [20]): 68.1%
IC50 (U-87 MG): 0.51 nM
Activity (K562 [21]): 21.3%
Activity (K-562R [22]): Active
IC50 (K-562R [23]): 0.1 nM
Activity (K562 [25]): Active
IC50 (HT-29): 0.84 nM
IC50 (MIA PaCa-2): 0.09 nM
Activity (K562 [26]): 76.9%

SMILES: COc1cc(N(C)c2ccc3c(c2)cc2n3CCOC2)cc(OC)c1OC
IC50 (HCT-116): 29.2 nM

SMILES: C=C(c1ccc(OC)c(O)c1)c1cc(OC)c(OC)c(OC)c1
Drug metabolism [27]: Metabolite_Detected
Drug metabolism [6]: Metabolite_Detected
Drug metabolism [28]: Metabolite_Detected
half-life [7]: 18 h
IC50 (K562 [10]): 4.26 nM
IC50 (MDA-MB-231): 1.98 nM
IC50 (HT-1080): 0.91 nM
IC50 (HCT-116): 0.64 nM
IC50 (A549): 52.7 nM
half-life [19]: 30 h
IC50 (K-562R [23]): 5.13 nM
Drug metabolism [24]: Metabolite_Detected
IC50 (HT-29): > 100 nM
IC50 (MIA PaCa-2): 3.01 nM

SMILES: COCOCc1cc2cc(N(C)c3cc(C)nc4ccccc34)ccc2n1C
IC50 (HCT-116): 44.3 nM

SMILES: C=C(c1cc(OC)c(OC)c(OC)c1)c1ccc2c(c1)cc1n2CC=CC1
IC50 (HCT-116): 970 nM

SMILES: Cc1cc(N(C)c2ccc3c(c2)cc2n3CC=CC2)c2ccccc2n1
IC50 (HCT-116): 5.2 nM
